Measurements taken from publication PMC6605684 (The Journal of General Physiology, 2019).
Entries after “also recorded” stand apart in the source; their conditions may differ.

Columns and labels:
F236A-CFTR = F236A-CFTR (Homo sapiens, UniProt P13569, F236A); assay: Inside-out patch-clamp of CFTR currents in transfected CHO cells; format: cell-based; conditions: 200 nM VX-770, mean
Outline: (§1)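 CFTR construct and GFP plasmid cotransfected into CHO cells, held at 27°C for 2–6 d. Inside-out patches at room temperature, −30 mV, NMDG-Cl solutions at pH 7.4. Channels preactivated with 25 IU PKA plus 2 mM MgATP, then test compound (max 40 µM) applied in 2 mM ATP. ATP-subtracted steady-state currents normalized to the 3 µM response in the same patch. Hill fit with base 0 and maximum 1; EC50 ± SD of fit; 3–7 patches per point.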

S263A-CFTR = S263A-CFTR (Homo sapiens, UniProt P13569, S263A); assay: as above; format: cell-based; conditions: 200 nM VX-770, mean
Chain of S263A-CFTR (P13569 whole entry S263A): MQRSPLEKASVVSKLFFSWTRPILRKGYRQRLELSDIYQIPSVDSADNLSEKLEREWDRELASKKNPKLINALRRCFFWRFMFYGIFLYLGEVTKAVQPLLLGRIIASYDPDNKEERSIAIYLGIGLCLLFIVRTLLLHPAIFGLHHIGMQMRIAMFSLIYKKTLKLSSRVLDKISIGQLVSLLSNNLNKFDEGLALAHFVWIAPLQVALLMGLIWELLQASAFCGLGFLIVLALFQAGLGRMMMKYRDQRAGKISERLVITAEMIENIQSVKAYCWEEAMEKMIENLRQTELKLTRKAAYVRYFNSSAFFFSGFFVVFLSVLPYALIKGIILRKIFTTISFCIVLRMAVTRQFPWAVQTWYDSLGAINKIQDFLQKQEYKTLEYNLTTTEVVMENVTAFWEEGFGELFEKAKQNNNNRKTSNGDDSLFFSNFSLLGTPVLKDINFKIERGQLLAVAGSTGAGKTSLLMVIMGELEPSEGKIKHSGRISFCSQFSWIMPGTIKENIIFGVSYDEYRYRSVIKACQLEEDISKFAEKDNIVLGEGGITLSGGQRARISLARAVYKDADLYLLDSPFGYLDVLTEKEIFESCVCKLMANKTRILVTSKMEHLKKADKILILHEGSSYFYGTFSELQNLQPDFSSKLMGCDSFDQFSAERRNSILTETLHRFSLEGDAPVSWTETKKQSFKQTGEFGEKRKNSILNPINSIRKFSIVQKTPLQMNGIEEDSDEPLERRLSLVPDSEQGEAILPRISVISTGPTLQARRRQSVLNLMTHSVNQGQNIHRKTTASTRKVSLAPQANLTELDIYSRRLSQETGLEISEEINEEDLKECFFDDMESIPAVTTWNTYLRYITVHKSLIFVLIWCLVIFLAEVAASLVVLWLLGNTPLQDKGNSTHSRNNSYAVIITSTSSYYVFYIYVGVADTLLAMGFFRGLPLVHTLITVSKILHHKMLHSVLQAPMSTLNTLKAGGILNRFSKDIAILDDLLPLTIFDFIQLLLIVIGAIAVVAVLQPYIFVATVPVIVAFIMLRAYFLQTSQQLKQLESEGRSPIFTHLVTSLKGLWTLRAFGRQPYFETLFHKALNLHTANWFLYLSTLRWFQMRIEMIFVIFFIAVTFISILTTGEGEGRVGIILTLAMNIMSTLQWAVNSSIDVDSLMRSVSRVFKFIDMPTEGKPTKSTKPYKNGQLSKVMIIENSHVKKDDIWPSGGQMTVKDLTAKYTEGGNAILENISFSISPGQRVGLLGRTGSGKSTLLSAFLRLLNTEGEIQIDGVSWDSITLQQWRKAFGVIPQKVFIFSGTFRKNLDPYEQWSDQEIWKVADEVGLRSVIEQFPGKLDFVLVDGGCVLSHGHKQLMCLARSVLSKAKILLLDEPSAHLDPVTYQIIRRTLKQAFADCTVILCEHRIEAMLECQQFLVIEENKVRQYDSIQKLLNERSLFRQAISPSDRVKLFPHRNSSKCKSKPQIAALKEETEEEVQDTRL
Outline: as §1

F304Y-mCFTR = F304Y-mCFTR (Mus musculus, UniProt P26361, F304Y); assay: as above; format: cell-based
Chain of F304Y-mCFTR (P26361 whole entry F304Y): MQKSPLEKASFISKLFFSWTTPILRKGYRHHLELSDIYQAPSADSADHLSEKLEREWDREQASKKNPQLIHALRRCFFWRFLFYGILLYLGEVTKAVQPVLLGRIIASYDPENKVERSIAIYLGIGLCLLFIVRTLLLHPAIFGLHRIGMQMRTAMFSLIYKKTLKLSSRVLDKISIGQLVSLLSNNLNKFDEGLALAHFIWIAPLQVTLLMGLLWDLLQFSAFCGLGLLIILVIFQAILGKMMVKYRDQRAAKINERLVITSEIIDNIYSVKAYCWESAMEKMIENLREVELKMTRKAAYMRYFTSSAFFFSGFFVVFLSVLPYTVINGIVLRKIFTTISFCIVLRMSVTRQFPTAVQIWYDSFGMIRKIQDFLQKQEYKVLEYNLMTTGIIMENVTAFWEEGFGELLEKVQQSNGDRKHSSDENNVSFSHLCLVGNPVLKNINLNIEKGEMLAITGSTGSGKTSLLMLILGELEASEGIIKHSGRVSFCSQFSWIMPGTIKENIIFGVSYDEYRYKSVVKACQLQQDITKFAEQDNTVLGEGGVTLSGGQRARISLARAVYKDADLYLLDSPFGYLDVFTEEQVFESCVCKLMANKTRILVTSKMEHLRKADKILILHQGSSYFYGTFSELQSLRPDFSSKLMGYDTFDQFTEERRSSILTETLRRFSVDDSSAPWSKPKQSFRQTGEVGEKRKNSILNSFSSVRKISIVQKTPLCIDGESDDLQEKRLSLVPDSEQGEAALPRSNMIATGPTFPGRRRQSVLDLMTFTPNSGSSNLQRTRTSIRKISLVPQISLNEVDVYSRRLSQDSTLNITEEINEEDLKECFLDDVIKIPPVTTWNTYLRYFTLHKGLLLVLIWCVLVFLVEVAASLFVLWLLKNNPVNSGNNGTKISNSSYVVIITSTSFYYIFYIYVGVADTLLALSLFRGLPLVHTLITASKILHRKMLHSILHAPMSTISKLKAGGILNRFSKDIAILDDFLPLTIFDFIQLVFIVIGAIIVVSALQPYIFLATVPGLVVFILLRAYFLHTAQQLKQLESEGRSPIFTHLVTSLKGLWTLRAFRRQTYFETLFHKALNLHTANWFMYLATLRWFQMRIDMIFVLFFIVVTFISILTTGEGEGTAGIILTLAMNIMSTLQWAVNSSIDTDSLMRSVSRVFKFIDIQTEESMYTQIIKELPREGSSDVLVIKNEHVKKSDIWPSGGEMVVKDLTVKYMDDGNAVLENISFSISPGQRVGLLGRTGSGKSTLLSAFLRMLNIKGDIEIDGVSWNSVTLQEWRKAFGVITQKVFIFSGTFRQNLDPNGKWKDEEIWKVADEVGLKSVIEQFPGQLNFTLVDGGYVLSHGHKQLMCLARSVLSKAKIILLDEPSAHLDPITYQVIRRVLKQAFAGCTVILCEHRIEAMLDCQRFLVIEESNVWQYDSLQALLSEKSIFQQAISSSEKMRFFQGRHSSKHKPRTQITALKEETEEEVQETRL
Outline: as §1

S182A-CFTR = S182A-CFTR (Homo sapiens, UniProt P13569, S182A); assay: as above; format: cell-based; conditions: 200 nM VX-770, mean
Chain of S182A-CFTR (P13569 whole entry S182A): as the sequence (P13569 whole entry S263A) above, with S182A, A263S counted along it
Outline: as §1

F312A-CFTR = F312A-CFTR (Homo sapiens, UniProt P13569, F312A); assay: Inside-out patch-clamp of CFTR currents in transfected CHO cells; format: cell-based; conditions: 200 nM VX-770, 30 µM ATP, mean
Chain of F312A-CFTR (P13569 whole entry F312A): as the sequence (P13569 whole entry S263A) above, with A263S, F312A counted along it

WT-mCFTR = WT-mCFTR (Mus musculus, UniProt P26361); assay: Inside-out patch-clamp of CFTR currents in transfected CHO cells; format: cell-based; conditions: 200 nM VX-770, 2 mM ATP
Chain of WT-mCFTR (P26361 whole entry): as the sequence (P26361 whole entry F304Y) above, with Y304F counted along it
Outline: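 Mouse CFTR expressed in CHO cells; inside-out patches. Phosphorylated channels opened by 2 mM ATP before the potentiator was applied (one potentiator at 200 nM). 5 µM CFTRinh-172 added at the end of each recording for baseline.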

Y304A-CFTR = Y304A-CFTR (Homo sapiens, UniProt P13569, Y304A); assay: Inside-out patch-clamp of CFTR currents in transfected CHO cells; format: cell-based; conditions: 200 nM VX-770, mean
Chain of Y304A-CFTR (P13569 whole entry Y304A, the tested form may be a part): as the sequence (P13569 whole entry S263A) above, with A263S, Y304A counted along it
Outline: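 Relaxation assay: PKA-preactivated channels in 2 mM ATP at −30 mV exposed to test compound through a fast three-barrel perfusion system (dead time ∼30 ms). Current decay after sudden removal of 3 µM compound fitted with a single exponential to give relaxation time constant τ.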

WT-CFTR [1] = molecular target: T1, WT-CFTR (Homo sapiens, UniProt P13569); assay: Inside-out patch-clamp of CFTR currents in transfected CHO cells; format: cell-based; conditions: mean
T1 sequence (P13569 whole entry): as the sequence (P13569 whole entry S263A) above, with A263S counted along it
Outline: as §1

N1138L/G551D-CFTR = N1138L/G551D-CFTR (Homo sapiens, UniProt P13569, G551D/N1138L); assay: as above; format: cell-based; conditions: mean
Chain of N1138L/G551D-CFTR (P13569 whole entry G551D/N1138L): as the sequence (P13569 whole entry S263A) above, with A263S, G551D, N1138L counted along it
Outline: as §1

G551D-CFTR = G551D-CFTR (Homo sapiens, UniProt P13569, G551D); assay: as above; format: cell-based
Chain of G551D-CFTR (P13569 whole entry G551D): as the sequence (P13569 whole entry S263A) above, with A263S, G551D counted along it
Outline: as §1

WT-CFTR [2] = molecular target: T1, WT-CFTR; conditions: ref Jih and Hwang, 2013; cited from earlier work
S1141K/G551D-CFTR = S1141K/G551D-CFTR (Homo sapiens, UniProt P13569, G551D/S1141K); assay: Inside-out patch-clamp of CFTR currents in transfected CHO cells; format: cell-based; conditions: mean
Chain of S1141K/G551D-CFTR (P13569 whole entry G551D/S1141K): as the sequence (P13569 whole entry S263A) above, with A263S, G551D, S1141K counted along it
Outline: as §1

D924N-CFTR = D924N-CFTR (Homo sapiens, UniProt P13569, D924N); assay: as above; format: cell-based; conditions: 200 nM VX-770, 2 mM ATP, mean
Chain of D924N-CFTR (P13569 whole entry D924N): as the sequence (P13569 whole entry S263A) above, with A263S, D924N counted along it
Outline: as §1

F229A-CFTR = F229A-CFTR (Homo sapiens, UniProt P13569, F229A); assay: as above; format: cell-based; conditions: 200 nM VX-770, mean
Chain of F229A-CFTR (P13569 whole entry F229A): as the sequence (P13569 whole entry S263A) above, with F229A, A263S counted along it
Outline: as §1

Chain of F236A-CFTR (P13569 whole entry F236A): as the sequence (P13569 whole entry S263A) above, with F236A, A263S counted along it

## CC(C)(C)c1cc(C(C)(C)C)c(NC(=O)c2c[nH]c3ccccc3c2=O)cc1O [VX-770, N-(2,4-di-tert-butyl-5-hydroxyphenyl)-4-oxo-1,4-dihydroquinoline-3-carboxamide]
F236A-CFTR
  τoff (VX-770): 173 ± 45 s
  τon (VX-770): 19 ± 8 s
S263A-CFTR
  τoff (VX-770): 288 ± 68 s
  τon (VX-770): 6.1 ± 1.5 s
F304Y-mCFTR
  Potentiation of currents by VX-770: restores the potentiating effects; also recorded: Restoring the effect
S182A-CFTR
  τoff (VX-770): 343 ± 96 s
  τon (VX-770): 8.2 ± 1.5 s
F312A-CFTR
  τoff (VX-770): 38 ± 5 s
  τon (VX-770): 15 ± 1 s
WT-mCFTR
  Potentiation of currents by VX-770: fails to potentiate
Y304A-CFTR
  τoff (VX-770): 18 ± 6 s
  τon (VX-770): 49 ± 11 s
WT-CFTR [1]; current decay on removal of 200 nM VX-770, 2 mM ATP
  τoff (VX-770): 361 ± 39 s
WT-CFTR [1]; current rise on application of 200 nM VX-770, 2 mM ATP
  τon (VX-770): 6.7 ± 1.2 s
N1138L/G551D-CFTR
  τoff (VX-770): 268 ± 25 s
  τon (VX-770): 18 ± 5 s
G551D-CFTR; current decay on removal of VX-770, mean
  τoff (VX-770): 68 ± 14 s
G551D-CFTR; current rise on application of VX-770, mean
  τon (VX-770): 5.9 ± 2.4 s
WT-CFTR [2]
  Saturating concentration for VX-770: 200 nM
S1141K/G551D-CFTR
  τoff (VX-770): 221 ± 50 s
  τon (VX-770): 14 ± 6 s
D924N-CFTR
  τoff (VX-770): 115 ± 7 s
  τon (VX-770): 78 ± 18 s
F229A-CFTR
  τoff (VX-770): 338 ± 49 s
  τon (VX-770): 6.2 ± 1.3 s
